Reference: ChEMBL document CHEMBL4513216, “Probing the Open Global Health Chemical Diversity Library for Multistage-Active Starting Points for Next-Generation Antimalarials” (ACS Infect Dis, 2020)

Assay: Toxicity liver stage against HepG2, at 10uM
Assay type: cell-based
Parameters: test concentration 10 uM, cell line HepG2-A16-CD81EGFP
Settings: human, HepG2-A16-CD81EGFP cells; read-out: INHIBITION
Procedure, shortened: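 Uninfected HepG2-A16-CD81EGFP cells, 3 × 10^3 per well, 1536-well, plated on prespotted compound at 10 μM final, parasite-free screening media added to match infected plates; puromycin 10 μM positive, DMSO 0.5% negative; run in parallel with 48 h PbLuc assay at 37 °C, 5% CO2; viability by CellTiter-Glo luminescence, normalized to controls.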

SMILES | cytotoxicity at 10 µM
O=S(=O)(NC[C@H]1C[C@@H]2CCN1C[C@@H]2CN1CCOCC1)c1ccccc1 | 1.82%
COC1CN(C(=O)CC2CCCC2)CCC(=O)N(C)c2ccccc21 (stereo not drawn) | -32.8%
Cn1ccc2ccc(C(=O)NC3CCOC(C)(C)C3)cc21 (stereo not drawn) | 3.13%
COC(=O)CC(C1=Cc2ccccc2OC1)c1oc(C)cc(=O)c1O (stereo not drawn) | -8.51%
CCS(=O)(=O)c1nnc([C@@H](N)Cc2ccccc2)o1 | 6.99%
CCCSc1nn(CCCN(C)C)c2nc3sc(C)c(CC)c3c(=O)n12 | -3.63%
CN1CCN(C(=O)c2cc3sccc3n2Cc2ccccc2Cl)CC1 | 2.3%
COCCSc1ccc(-n2cccn2)nn1 | -24.6%
COCCN(Cc1ccoc1)C(=O)c1ccccn1 | 9.24%
O=c1ccc2c([nH]1)CCC(NCc1ccncc1)C2 (stereo not drawn) | -6.22%
CC(C)COCC1CN(Cc2ccco2)Cc2ncn(C)c21 (stereo not drawn) | 4.24%
O=C(c1cnccn1)N1CCN(Cc2cccnc2)c2ncccc2C1 | -1.52%
COc1ccccc1C1CC(=O)Nc2c1c(=O)[nH]n2C1CCCC1 (stereo not drawn) | -3.85%
CC(=O)N1[C@@H](C(=O)NCC2CC2)C[C@@H]2CN(Cc3ccco3)C[C@@H]21 | 4.22%
CCn1cc(-c2cc(C(F)(F)F)nn2CCC#N)cn1 | 3.93%
CCCc1nc(N2CCCCC2)c2c(n1)c(C)nn2CC | 7.46%
CCn1cncc1CN1CCc2nc3sccc3c(=O)n2CC1 | -2.55%
CCc1ncc(CN2C[C@@H]3C[C@@H](O)CN3C[C@@H]2Cc2ccccc2)cn1 | -5.02%
CC(=O)N1CCC(c2cccc(NC3CCOCC3)n2)CC1 | 13.3%
COc1ccc(C2CNCCN2C(=O)c2cccc3ncccc23)cc1 (stereo not drawn) | -8.73%
Cc1nc(C2CCCN(C(C)C)C2)sc1Br (stereo not drawn) | -4.52%
c1ccc(CCN2CCCC2c2ccnc(Nc3ncccn3)n2)cc1 (stereo not drawn) | 2.14%
Cc1ncc(CNC(=O)Cc2cccs2)c(C2CCCN2C)n1 (stereo not drawn) | -0.279%

SMILES | cytotoxicity at 10 µM
O=C(Nc1ccccc1)N1CCn2c(nnc2C2CCNCC2)C1 | -3.84%
CC(C)NC(=O)N1CCC2(CC1)CN(C(=O)NC(C)C)CCO2 | 11.8%
O=C(NCC(O)CO)Nc1cc(Br)ccc1F (stereo not drawn) | 1.69%
COc1ccc(CNCCc2cccc(C(N)=O)c2)cc1C | -6.81%
O=C(COc1ccccc1)NS(=O)(=O)Cc1ccccc1 | -12.3%
C[S+]([O-])c1cccc(NC(=O)N[C@H](CCO)c2ccccc2)c1 (stereo partly drawn) | -3.13%
CS(=O)(=O)c1cccc(Cl)c1C(=O)NCCN1C(=O)CCC1=O | -1.19%
CS(=O)(=O)CCCC(=O)Nc1cc(-c2cccc(F)c2F)n[nH]1 | 4.77%
CC(C)OC(=O)CC(NC(=O)CCn1cccn1)c1ccccc1 (stereo not drawn) | -12.2%
CCCS(=O)(=O)N1CCN(CCCO)CC1 | 5.96%
Cc1cn2nc(N(C)C3CCCN(c4cccnn4)C3)sc2n1 (stereo not drawn) | 4.29%
COc1cc(C)c(S(=O)(=O)CC(=O)N(C)C(C)C)cc1OC | 4.02%
CC(C)c1nc(NC(=O)CCCn2cccc2)n(C)n1 | -7.71%
COc1ccc(OCCN(C)S(=O)(=O)c2cnn(C)c2)cc1 | -2.82%
Cc1ccc(N(CC(=O)N2CCCCC2)C(=O)C2COCCO2)cc1 (stereo not drawn) | 13.6%
Cn1cccc1C(=O)NC(C)(C(N)=O)c1cccc(Cl)c1 (stereo not drawn) | 4.07%
CC(=O)N(C)C1CCN(C(=O)NCC(C)Cc2cccs2)CC1 (stereo not drawn) | -1.99%
CCN1CCCC(CNC(=O)CCc2ccc(OC)c(F)c2)C1 (stereo not drawn) | -3.42%
Cc1ccccc1C(=O)NC1CCN(c2cnn(C)c2)C1=O (stereo not drawn) | 4.19%
NS(=O)(=O)CCCNC(=O)C1(c2cccc(Cl)c2)CC1 | -4.02%
c1csc(-c2nc(CN3CCCCC3Cn3cccn3)co2)c1 (stereo not drawn) | 3.22%
COc1ccc(CNC(C)c2cn[nH]c2C)cc1 (stereo not drawn) | 6.1%
COc1ccc(CN2CCN(c3ncc(Cl)cn3)CC2)cc1 | -4.86%

SMILES | cytotoxicity at 10 µM
CNC(=O)NC(=O)CCSCc1cc(F)cc2cccnc12 | -5.31%
COCCCS(=O)(=O)N1CCN(C(=O)CO)CC1 | -0.995%
CCc1ccc(Cn2nccc2NC(=O)C2CCS(=O)(=O)C2)cc1 (stereo not drawn) | -1.32%
Nc1cc2c(nn1)CCN(C(=O)c1csc(-c3ccco3)n1)C2 | -2.79%
Cc1cnn(CCNCc2csc(C)n2)c1 | 5.79%
CC(C)c1noc(CCC(=O)NC(C)c2nnc3n2CCCCC3)n1 (stereo not drawn) | -4.35%
Cc1cc(CNC(=O)NC(C)c2ccncc2)no1 (stereo not drawn) | -13.5%
Cc1c(C(=O)NC(C)C(C)C)nnn1-c1cccc2c1CCN(C)C2 (stereo not drawn) | -9.03%
CC(C)(CN1CCOCC1)CN1CCC(Cc2cccc(CO)c2)C1 (stereo not drawn) | -7.73%
CCOC(=O)c1n[nH]cc1CN1CCOC(Cc2ccc(OC)cc2)C1 (stereo not drawn) | -0.734%
CN1CCN(Cc2c[nH]cn2)CC12CCC(=O)N(CC1CC1)CC2 (stereo not drawn) | 2.98%
Cc1ccc(OCc2occc2C(=O)N2CCCCC(N)C2)cc1 (stereo not drawn) | -8.84%
OCCC1CN(c2nc(-c3ccncc3)nc3c2CCNCC3)CCO1 (stereo not drawn) | 5.05%
CCc1nc(C)c(C(=O)N2CCNCC2C(=O)Nc2ccc(C)nc2)o1 (stereo not drawn) | -4%
COc1cnc(CN2CCN(CC(C)C)C(=O)C2C)cc1O (stereo not drawn) | 3.28%
O=C(CCn1cc(Cl)cn1)N1CCN(CCOc2ccccc2)CC1 | 4.92%
CCn1c(N)nc2cc(C(=O)NCCCc3ccccn3)cnc21 | -7.38%
COc1c(F)cccc1C(=O)NC(C)c1cnn(C)c1 (stereo not drawn) | 24.5%
c1cc(-c2nccn2CCc2nc3c(s2)CCC3)ccn1 | 6.15%
CC(C)Oc1ccccc1-c1cc(CN)ccc1F | -2.69%
COc1cccc2c1OCCCN(Cc1c[nH]nc1C(=O)O)C2 | 6.5%
CN(CCc1ccccn1)C(=O)c1ccccc1F | -10.5%
CNc1ncc(C(=O)N2CC[C@@](O)(C3CCOCC3)[C@H](C)C2)cn1 | 4.56%

SMILES | cytotoxicity at 10 µM
NC(=O)c1cnc2n1CCN(C(=O)c1ccc(-c3cc[nH]n3)cc1)C2 | -2.79%
Cc1cc2[nH]c(CN3CCOC(Cc4ccccc4)C3)cc(=O)n2n1 (stereo not drawn) | -24.1%
Fc1cc(Cl)cnc1N1CCCC(c2nccn2CC2CC2)C1 (stereo not drawn) | 4.8%
O=C1CCc2ccccc2N1CCCn1cnnn1 | 3.92%
CC(C)c1nccn1CCCNC(=O)c1ccc(-c2ccncc2)nc1 | -9.77%
CN1CCc2nc(N(C)C)nc(N3CCC(O)CC3)c2C1 | -0.879%
CCN(Cc1noc(CC(C)C)n1)Cc1ccccc1OCC(=O)O | -49%
COc1cccc(F)c1-c1c[nH]c(C)n1 | -0.654%
c1cncc(NCCCNC2CCSC2)c1 (stereo not drawn) | -3.62%
CC(C)c1nc(N2CCN3CCCC3C2)c2cnn(C)c2n1 (stereo not drawn) | -11.9%
CCn1ncnc1C1CC(=O)NCc2nc3ccccn3c21 (stereo not drawn) | -12.2%
Cc1ncc(-c2nc3cc(S(=O)(=O)N4CCCC4)ccc3n2C)cn1 | -21%
Cc1cnc(N2CCCC3(CCCN(C)C3)C2)nc1 (stereo not drawn) | -11.8%
CC(C)c1noc(CN2CCCN(Cc3cccs3)CC2)n1 | -6.86%
NC(=O)C1CCN(C(=O)c2cccn2Cc2cccs2)C1 (stereo not drawn) | -8.5%
CCC(CC)C(=O)NS(=O)(=O)c1ccc(C#N)cc1C(F)(F)F | -15.9%
COc1ccc(F)cc1C(C)NC(=O)NCCCn1cncn1 (stereo not drawn) | -17.8%
Cc1ccc(NC2CCN(C(=O)c3cccc4cccnc34)CC2)nn1 | -8.31%
O=C(COc1ccc(C(F)(F)F)cc1)N1CCOCC1c1ncon1 (stereo not drawn) | -12.5%
OCCN1CCN(CC(O)c2ccc(OC(F)(F)F)cc2)CC1 (stereo not drawn) | -20.8%
Cc1ccccc1CCC(=O)N1CCCC(c2cc(C(N)=O)[nH]n2)C1 (stereo not drawn) | -11.3%
Cc1nc(C2CCCN(C(=O)c3ccoc3)C2)no1 (stereo not drawn) | -13.1%
CC(=O)Nc1nc(CN2CCOC(Cn3cncn3)C2)cs1 (stereo not drawn) | -27.5%

SMILES | cytotoxicity at 10 µM
Cc1cccc(C(=O)N2CCC(C(=O)c3cc(F)ccc3F)CC2)n1 | -0.448%
O=C(CCc1cccs1)N1CCCC(N2CCNC2=O)C1 (stereo not drawn) | -6.7%
Cc1ncc(C(=O)NC2CCc3nccn3C2)c(C(C)C)n1 (stereo not drawn) | -2.31%
O=C(NCCC(=O)N1CCCc2ccccc21)c1ccc(F)cc1F | -10.1%
Cn1cc(C(=O)N2CCCC(n3cncn3)C2)ccc1=O (stereo not drawn) | -5.03%
O=C(CCNC(=O)C1CCCC1)NCc1ccccc1Cn1cncn1 | -5.63%
CCNc1cc2c(nn1)CCN(C(=O)Cc1c(C)noc1C)C2 | -8.89%
CC(C)C(C(=O)N1CCCN(Cc2nccn2C)CC1)N1CCCC1 (stereo not drawn) | -13%
Cn1cc(NC(=O)N2CCC(c3ccccc3)CC2)ccc1=O | -9.42%
Cc1ccc(NC2CCN(C(=O)c3cc[nH]n3)CC2)nn1 | -15.2%
CS(=O)(=O)NCCCN1CCCC1Cc1ccccc1 (stereo not drawn) | -11.7%
CN(Cc1ccc(F)cc1)C(=O)CN1CCCC(Cn2cncn2)C1 (stereo not drawn) | -14.8%
c1csc(-c2nc(CN3CCn4c(nnc4C4CC4)C3)co2)c1 | 7.17%
Cc1ccc(NC2CCN(C(=O)c3cc(C(N)=O)cs3)CC2)nn1 | 2.94%
COc1c(C2CCCN2C(=O)c2ccc3cc[nH]c3c2)c(C)nn1C (stereo not drawn) | -2.74%
CNc1nc(C2CCCN2C(C)=O)nc2c1CN(CCO)CC2 (stereo not drawn) | 2.69%
COCC1CN(C(=O)COc2ccccc2)Cc2cn(C)nc21 (stereo not drawn) | 0.55%
Cc1ccc(CN2CCC3(CC2)COCCN3S(C)(=O)=O)o1 | 8.86%
CN(C)S(=O)(=O)N1C[C@@H]2COC[C@]2(COc2ccccn2)C1 | 0.705%
O=c1c2c[nH]c(N3CCC(O)CC3)nc-2cn1Cc1cccc(F)c1 | 20.6%
O=c1[nH][nH]c2cn(-c3ccc(Cl)cc3)c(=O)n12 | 6.45%
